Results taken from PubChem BioAssay AID488910 (Broad Institute, 2010).
Screen size: about 20,000 compounds; about 25 (0.1%) were called active. Only a selection was taken, and actives are over-represented in it overall. Values without a mark were called inactive.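 Rule for the calls: active = mean replicate protection from cytokine-induced ATP loss at least 50% and at least 75% of replicates each reaching 50%; inconclusive = meets only one of the two criteria, mean or replicate share; inactive = fails both the mean and replicate share criteria.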

Experiment: preservation of ATP in cytokine-treated beta cells – cell-based, ATP luminescence, single point, primary screen (AID 488910)
Conditions: INS-1E cytokine-induced death, 48 h, at 10 µM, active compounds read high, normalised: neutral wells 0, positive control 100
Procedure, shortened: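 Assay system – rat INS-1E insulinoma cell line · Quantity – 8000 cells per well · Buffer or medium – RPMI without phenol red, 5% FBS · Schedule – 48 h co-treatment, 10 min post-lysis read · Technique – luminescent ATP assay (CellTiter-Glo)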
Compound `CC(C)NC(=O)Nc1ccc2c(c1)CC(=O)N([C@H](C)CO)C[C@@H](C)[C@@H](CN(C)C(=O)Nc1ccc3c(c1)OCO3)O2` has a protection from cytokine-induced ATP loss of 9.22%. With `C[C@@H]1CN([C@H](C)CO)C(=O)c2cc(NS(=O)(=O)c3cn(C)cn3)ccc2O[C@H]1CN(C)S(=O)(=O)c1ccc(Cl)cc1` the protection from cytokine-induced ATP loss was 0.346%. Compound `C[C@@H]1CN([C@@H](C)CO)C(=O)Cc2cc(NC(=O)Cn3cnnn3)ccc2O[C@@H]1CN(C)S(=O)(=O)c1cn(C)cn1` has a protection from cytokine-induced ATP loss of 10.1%. Work on `C[C@@H]1CN([C@@H](C)CO)C(=O)c2cccc(NC(=O)C3CC3)c2O[C@@H]1CN(C)C` yielded a protection from cytokine-induced ATP loss of 3.84%. `Cc1noc(C)c1NC(=O)Nc1ccc2c(c1)CC(=O)N([C@H](C)CO)C[C@@H](C)[C@@H](CN(C)Cc1ccc(C(F)(F)F)cc1)O2` gave a protection from cytokine-induced ATP loss of 10.5%. Compound `C[C@H]1CN([C@@H](C)CO)C(=O)c2cccc(NC(=O)Nc3ccccc3)c2O[C@H]1CN(C)C(=O)Nc1cccc2ccccc12` has a protection from cytokine-induced ATP loss of 6.53%. Work on `CC(C)NC(=O)Nc1cccc2c1O[C@H](CN(C)S(=O)(=O)c1cccs1)[C@@H](C)CN([C@H](C)CO)C2=O` yielded a protection from cytokine-induced ATP loss of 5.81%. `COc1ccc(NC(=O)Nc2ccc3c(c2)C(=O)N([C@H](C)CO)C[C@H](C)[C@H](CN(C)C(=O)Nc2c(C)noc2C)OCCCC[C@@H](C)O3)cc1` showed a protection from cytokine-induced ATP loss of 12%. `COc1ccc(NC(=O)Nc2ccc3c(c2)C(=O)N([C@@H](C)CO)C[C@@H](C)[C@H](CN(C)Cc2ccc(Cl)c(Cl)c2)O3)cc1` gave a protection from cytokine-induced ATP loss of -22.1%. `C[C@H]1CN([C@@H](C)CO)C(=O)c2cccc(NS(=O)(=O)c3cn(C)cn3)c2O[C@@H]1CN(C)C(=O)Nc1ccc(F)cc1` showed a protection from cytokine-induced ATP loss of 11.3%. In the case of `C[C@@H]1CN([C@@H](C)CO)C(=O)c2cc(NC(=O)CCN3CCOCC3)ccc2O[C@H]1CN(C)C(=O)NC1CCCCC1`, the protection from cytokine-induced ATP loss was 5.18%. `Cc1ccc(S(=O)(=O)N(C)C[C@H]2Oc3c(NS(=O)(=O)c4cccs4)cccc3C(=O)N([C@@H](C)CO)C[C@@H]2C)cc1` gave a protection from cytokine-induced ATP loss of -3.52%. With `C[C@H]1CN([C@@H](C)CO)C(=O)c2cccc(NC(=O)c3ccncc3)c2O[C@@H]1CN(C)C` the protection from cytokine-induced ATP loss was 7.37%. Compound `C[C@H](CO)N1C[C@H](C)[C@H](CN(C)Cc2ccncc2)Oc2ccc(NS(=O)(=O)c3cn(C)cn3)cc2C1=O` has a protection from cytokine-induced ATP loss of -2.95%. `C[C@@H]1CN([C@H](C)CO)C(=O)Cc2cc(NC(=O)Cn3cnnn3)ccc2O[C@H]1CN(C)Cc1ccc(C(F)(F)F)cc1` gave a protection from cytokine-induced ATP loss of 1.99%. In the case of `C[C@H]1CN([C@@H](C)CO)C(=O)Cc2cc(NC(=O)Nc3ccc(C(F)(F)F)cc3)ccc2O[C@@H]1CN(C)S(=O)(=O)c1ccc(Cl)cc1`, the protection from cytokine-induced ATP loss was -4.37%. Work on `C[C@@H]1CN([C@@H](C)CO)C(=O)c2cccc(NC(=O)C3CC3)c2O[C@@H]1CN(C)Cc1ccccc1` yielded a protection from cytokine-induced ATP loss of 1.55%. In the case of `C[C@@H]1CN([C@@H](C)CO)C(=O)Cc2cc(NC(=O)Nc3ccc(F)cc3)ccc2O[C@@H]1CN(C)S(=O)(=O)c1ccccc1`, the protection from cytokine-induced ATP loss was 13.1%. `Cc1noc(C)c1NC(=O)Nc1ccc2c(c1)C(=O)N([C@@H](C)CO)C[C@@H](C)[C@@H](CN(C)CC1CCCCC1)O2` showed a protection from cytokine-induced ATP loss of 3.33%. Compound `C[C@@H]1CN([C@@H](C)CO)C(=O)c2cc(NS(=O)(=O)c3ccccc3)ccc2O[C@@H]1CN(C)Cc1ccc(C(=O)O)cc1` has a protection from cytokine-induced ATP loss of 5.28%. With `Cc1noc(C)c1S(=O)(=O)N(C)C[C@H]1OCCCC[C@@H](C)Oc2ccc(NC(=O)C3CCCCC3)cc2C(=O)N([C@H](C)CO)C[C@@H]1C` the protection from cytokine-induced ATP loss was 8.15%. Work on `CC(C)NC(=O)Nc1ccc2c(c1)CC(=O)N([C@H](C)CO)C[C@@H](C)[C@H](CN(C)S(=O)(=O)c1ccccc1)O2` yielded a protection from cytokine-induced ATP loss of 9.86%. `O=C(N/N=C/c1c[nH]c2ccccc12)c1ccccc1O` showed a protection from cytokine-induced ATP loss of -18.7%. Compound `C[C@@H]1CN([C@@H](C)CO)C(=O)c2cccc(NS(=O)(=O)c3ccc(F)cc3)c2O[C@H]1CN(C)S(=O)(=O)c1cccs1` has a protection from cytokine-induced ATP loss of 2.23%. With `C[C@@H]1CN([C@@H](C)CO)C(=O)c2cccc(NC(=O)Nc3ccc(F)cc3)c2O[C@@H]1CN(C)C(=O)Nc1ccccc1` the protection from cytokine-induced ATP loss was 7.56%. Work on `C[C@H]1CN([C@@H](C)CO)C(=O)c2cccc(NC(=O)NC3CCCCC3)c2O[C@H]1CN(C)CC1CCCCC1` yielded a protection from cytokine-induced ATP loss of -14.4%. Work on `COc1ccc(NC(=O)N(C)C[C@H]2Oc3ccc(N(C)C)cc3C(=O)N([C@H](C)CO)C[C@H]2C)cc1` yielded a protection from cytokine-induced ATP loss of 1.38%. For `COc1ccc(NC(=O)N(C)C[C@H]2Oc3ccc(NC(=O)NC(C)C)cc3CC(=O)N([C@H](C)CO)C[C@H]2C)cc1`, the protection from cytokine-induced ATP loss was 14%. Compound `CC(C)NC(=O)Nc1ccc2c(c1)C(=O)N([C@@H](C)CO)C[C@H](C)[C@@H](CN(C)S(C)(=O)=O)O2` has a protection from cytokine-induced ATP loss of 2.67%. Compound `C[C@@H]1CN([C@H](C)CO)C(=O)Cc2cc(NC(=O)CCCCCC(=O)Nc3ccccc3N)ccc2O[C@H]1CN(C)S(=O)(=O)c1ccc(F)cc1` has a protection from cytokine-induced ATP loss of 9.28%. In the case of `C[C@@H]1CN([C@H](C)CO)C(=O)c2cc(NC(=O)CCCCCC(=O)Nc3ccccc3N)ccc2O[C@@H]1CN(C)Cc1ccncc1`, the protection from cytokine-induced ATP loss was 6.45%. Work on `Cc1noc(C)c1NC(=O)N(C)C[C@H]1Oc2c(NS(=O)(=O)c3cccs3)cccc2C(=O)N([C@@H](C)CO)C[C@@H]1C` yielded a protection from cytokine-induced ATP loss of 3.62%. Work on `Cc1noc(C)c1NC(=O)Nc1ccc2c(c1)C(=O)N([C@H](C)CO)C[C@@H](C)[C@H](CN(C)Cc1ccncc1)O2` yielded a protection from cytokine-induced ATP loss of 3.35%. For `C[C@@H]1CN([C@H](C)CO)C(=O)Cc2cc(NC(=O)c3ccncc3)ccc2O[C@@H]1CN(C)Cc1ccncc1`, the protection from cytokine-induced ATP loss was 13.2%. `CN(C)CCCOc1ccc(/C=N/NC(=O)c2cccc(C(=O)NO)c2)cc1` gave a protection from cytokine-induced ATP loss of -4.67%. Work on `C[C@@H]1CN([C@@H](C)CO)C(=O)c2cccc(NC(=O)Nc3ccccc3)c2O[C@H]1CN(C)Cc1ccccc1` yielded a protection from cytokine-induced ATP loss of -11.7%. `C[C@@H]1CN([C@@H](C)CO)C(=O)c2cccc(NS(=O)(=O)c3ccc(Cl)cc3)c2O[C@@H]1CN(C)C(=O)Nc1ccccc1` showed a protection from cytokine-induced ATP loss of 0.662%. Work on `COc1ccc(NC(=O)N(C)C[C@@H]2Oc3c(NS(C)(=O)=O)cccc3C(=O)N([C@H](C)CO)C[C@H]2C)cc1` yielded a protection from cytokine-induced ATP loss of 3.08%. `C[C@@H]1CN([C@@H](C)CO)C(=O)c2cc(NS(=O)(=O)c3cccs3)ccc2O[C@@H]1CN(C)S(=O)(=O)c1ccc(F)cc1` gave a protection from cytokine-induced ATP loss of -0.641%. `C[C@H](CO)N1C[C@H](C)[C@H](CN(C)C)Oc2ccc(NC(=O)c3ccncc3)cc2CC1=O` gave a protection from cytokine-induced ATP loss of 2%. `C[C@H]1CN([C@@H](C)CO)C(=O)Cc2cc(NS(=O)(=O)c3cccs3)ccc2O[C@@H]1CN(C)S(=O)(=O)c1cn(C)cn1` gave a protection from cytokine-induced ATP loss of 6.75%. Work on `C[C@@H]1CN([C@@H](C)CO)C(=O)c2cc(NS(C)(=O)=O)ccc2O[C@@H]1CN(C)C(=O)Nc1ccccc1` yielded a protection from cytokine-induced ATP loss of -5.38%. For `Cc1ccc(S(=O)(=O)Nc2ccc3c(c2)C(=O)N([C@H](C)CO)C[C@H](C)[C@@H](CN(C)C(=O)NC(C)C)OCCCC[C@@H](C)O3)cc1`, the protection from cytokine-induced ATP loss was 12.2%. Work on `C[C@@H]1CCCCO[C@H](CN(C)Cc2ccccc2)[C@@H](C)CN([C@H](C)CO)C(=O)c2cc(NC(=O)Cc3ccccc3)ccc2O1` yielded a protection from cytokine-induced ATP loss of -13%. Compound `C[C@@H]1CN([C@H](C)CO)C(=O)c2cccc(NC(=O)Nc3ccccc3)c2O[C@H]1CN(C)Cc1ccccc1` has a protection from cytokine-induced ATP loss of 3.52%. In the case of `Cc1noc(C)c1NC(=O)Nc1ccc2c(c1)C(=O)N([C@@H](C)CO)C[C@H](C)[C@@H](CN(C)C(=O)Nc1ccccc1)O2`, the protection from cytokine-induced ATP loss was -2.87%. Work on `COc1cc(/C=N/NC(=O)CCCCCCC(=O)Nc2ccccc2O)ccc1O` yielded a protection from cytokine-induced ATP loss of -6.33%. With `COc1ccc(NC(=O)N(C)C[C@@H]2Oc3ccc(NC(=O)Nc4ccccc4)cc3CC(=O)N([C@H](C)CO)C[C@@H]2C)cc1` the protection from cytokine-induced ATP loss was 9.6%. With `Cc1noc(C)c1NC(=O)Nc1cccc2c1O[C@@H](CN(C)CC1CCCCC1)[C@H](C)CN([C@@H](C)CO)C2=O` the protection from cytokine-induced ATP loss was -7.27%. For `COc1ccc(CN(C)C[C@@H]2Oc3ccc(NS(=O)(=O)c4cn(C)cn4)cc3C(=O)N([C@@H](C)CO)C[C@@H]2C)cc1`, the protection from cytokine-induced ATP loss was 7.8%. With `CNC[C@H]1Oc2ccc(NS(=O)(=O)c3cn(C)cn3)cc2C(=O)N([C@@H](C)CO)C[C@@H]1C` the protection from cytokine-induced ATP loss was -1.06%. In the case of `Cc1ccc(S(=O)(=O)Nc2ccc3c(c2)C(=O)N([C@@H](C)CO)C[C@H](C)[C@H](CN(C)C(=O)Nc2ccc(C(F)(F)F)cc2)O3)cc1`, the protection from cytokine-induced ATP loss was -7.22%. Compound `C[C@@H]1CN([C@@H](C)CO)C(=O)c2cccc(NS(=O)(=O)c3cccs3)c2O[C@@H]1CN(C)CC1CC1` has a protection from cytokine-induced ATP loss of -3.04%. Compound `COc1ccc(NC(=O)N(C)C[C@@H]2Oc3c(NC(=O)C4CCOCC4)cccc3C(=O)N([C@H](C)CO)C[C@@H]2C)cc1` has a protection from cytokine-induced ATP loss of 5.6%. Work on `COc1ccc(NC(=O)N(C)C[C@@H]2Oc3ccc(NC(=O)Cn4cnnn4)cc3C(=O)N([C@H](C)CO)C[C@@H]2C)cc1` yielded a protection from cytokine-induced ATP loss of 6.28%. `Cc1noc(C)c1S(=O)(=O)Nc1ccc2c(c1)C(=O)N([C@@H](C)CO)C[C@@H](C)[C@H](CN(C)Cc1ccc(-c3ccccc3)cc1)O2` gave a protection from cytokine-induced ATP loss of -8.15%.
